Experimental data: ChEMBL document CHEMBL5046272, “Discovery of Potent, Selective, and In Vivo Efficacious AKT Kinase Protein Degraders via Structure-Activity Relationship Studies” (J Med Chem, 2022)
Blank lines part the entries; values can stand above or below the molecule they belong to. Active and inactive are the calls of the source. No cut-off for these calls is given here.

Key:
[1] = Protac activity at CRBN/AKT in human BT-474 cells assessed as reduction in AKT protein level at 10 uM measured after 24 hrs by Western blot analysis
BT-474 = test: Inhibition of colony formation in human BT-474 cells at 0.1 to 10 uM incubated for 14 days by replacing culture medium for every 2 days by crystal violet staining based assay; type: functional, cell-based; conditions: dose 0.1-10 µM, time 14.0 day
Summary of the method: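 BT474 cells cultured 14 days with compound. Medium plus compound was replaced every 2 days. Viable cells were then stained with 0.5% crystal violet.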

[2] = biological target: RAC-alpha serine/threonine-protein kinase (Homo sapiens, UniProt P31749); test: Binding affinity to DNA-tagged AKT1 (unknown origin) assessed as dissociation constant by q-PCR based competitive binding assay
Summary of the method: (§1)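 KINOMEscan competition binding: DNA-tagged kinase competes between test compound and an immobilized active-site ligand, with bound kinase read by qPCR of the tag. Kd fitted from an 11-point threefold dilution series (top 30 μM) plus three DMSO control points, run in duplicate.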

[3] = biological target: RAC-gamma serine/threonine-protein kinase (Homo sapiens, UniProt Q9Y243); test: Binding affinity to DNA-tagged AKT3 (unknown origin) assessed as dissociation constant by q-PCR based competitive binding assay
Summary of the method: as §1

[4] = AUC in Swiss albino mouse at 75 mg/kg, ip administered as single dose measured upto 12 hrs post injection by LC-MS/MS analysis; type: ADME, organism-based; design: route intraperitoneal, dose 75 mg/kg, time <=12; conditions: in vivo
Summary of the method: (§2)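 Male Swiss Albino mice, single IP dose of HCl salt in 5% DMA/5% Solutol HS-15/90% normal saline. Plasma (~60 μL) drawn from three mice per time point at 0.5, 1, 2, 4, 8 and 12 h. Samples were held below −70 °C and quantified by LC–MS/MS (LLOQ 10.18 ng/mL). Parameters come from non-compartmental analysis of mean concentrations.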

PC-3 = test: Antiproliferative activity against human PC-3 cells assessed as inhibition of cell growth measured after 5 days by IncuCyte zoom live cell analysis; type: functional; conditions: PC-3, 120 h, time 5 day
Summary of the method: (§3)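 Cells grown in DMEM with 10% FBS at 37 °C, 5% CO₂. Seeded at 1–3 × 10³ cells/well in triplicate with serial compound dilutions for 5 days. Growth was taken as confluence from IncuCyte phase-contrast images of live cells. Three independent experiments.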

[5] = Drug exposure in Swiss albino mouse plasma at 75 mg/kg, ip administered as single dose measured upto 12 hrs by LC-MS/MS analysis; type: ADME, organism-based; conditions: in vivo
Summary of the method: as §2

[6] = Tmax in Swiss albino mouse at 75 mg/kg, ip administered as single dose measured upto 12 hrs by LC-MS/MS analysis; type: ADME, organism-based; conditions: in vivo
Summary of the method: as §2

[7] = Toxicity in immunocompromised NU/J mouse xenografted with human PC-3 cells assessed as body weight loss at 75 mg/kg, ip administered once daily for 22 days; type: organism-based; conditions: in vivo, 528 h, time 22 day
Summary of the method: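 Male NU/J nude mice, 6 weeks old, engrafted with PC-3 cells. Randomized at ~100 mm³ tumors to vehicle (n = 6) or 75 mg/kg IP once daily (n = 7) for 22 days. Body weight compared at study start and end. Unblinded.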

MDA-MB-468 = test: Antiproliferative activity against human MDA-MB-468 cells assessed as cell growth by measured after 5 days by IncuCyte zoom live cell analysis; type: functional; conditions: MDA-MB-468, 120 h, time 5 day
Summary of the method: as §3

[8] = Cmax in Swiss albino mouse at 75 mg/kg, ip administered as single dose measured upto 12 hrs by LC-MS/MS analysis; type: ADME, organism-based; design: route intraperitoneal, dose 75 mg/kg, time <=12; conditions: in vivo
Summary of the method: as §2

[9] = biological target: T1, von Hippel-Lindau disease tumor suppressor/AKT (Homo sapiens) (UniProt P31751+Q9Y243+P31749+P40337); test: Protac activity at VHL/AKT in human BT-474 cells assessed as inhibition of downstream signalling by measuring reduction in PRAS40 phosphorylation at T246 residue at 5 uM measured after 24 hrs Western blot analysis; type: cell-based
Summary of the method: (§4)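 BT474 cells treated 24 h at 1, 5 or 10 μM, alongside AZD5363 (1 μM) and the matching E3 ligand VHL-1 or pomalidomide (1 μM). Lysates in urea/SDS sample buffer were run on 4–12% Bis-Tris gels and blotted to PVDF. Blots probed for total AKT, P-AKT S473, P-PRAS40 T246 and P-S6 S240/244, with β-actin loading control and chemiluminescent detection.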

[10] = biological target: T1, von Hippel-Lindau disease tumor suppressor/AKT (Homo sapiens); test: Protac activity at VHL/AKT in human BT-474 cells assessed as reduction in total AKT protein level at 1 to 10 uM measured after 24 hrs by Western blot analysis; type: cell-based; conditions: dose 1-10 µM
Summary of the method: as §4

[11] = Protac activity at CRBN/AKT in human BT-474 cells assessed as reduction in AKT protein level at 1 to 10 uM measured after 24 hrs by Western blot analysis; conditions: dose 1-10 µM
[12] = Protac activity at CRBN/AKT in human BT-474 cells assessed as inhibition of downstream signalling by measuring reduction in PRAS40 phosphorylation at T246 residue at 1 to 10 uM measured after 24 hrs Western blot analysis; conditions: dose 1-10 µM

RAC-gamma serine/threonine-protein kinase, sequence (Q9Y243 whole entry): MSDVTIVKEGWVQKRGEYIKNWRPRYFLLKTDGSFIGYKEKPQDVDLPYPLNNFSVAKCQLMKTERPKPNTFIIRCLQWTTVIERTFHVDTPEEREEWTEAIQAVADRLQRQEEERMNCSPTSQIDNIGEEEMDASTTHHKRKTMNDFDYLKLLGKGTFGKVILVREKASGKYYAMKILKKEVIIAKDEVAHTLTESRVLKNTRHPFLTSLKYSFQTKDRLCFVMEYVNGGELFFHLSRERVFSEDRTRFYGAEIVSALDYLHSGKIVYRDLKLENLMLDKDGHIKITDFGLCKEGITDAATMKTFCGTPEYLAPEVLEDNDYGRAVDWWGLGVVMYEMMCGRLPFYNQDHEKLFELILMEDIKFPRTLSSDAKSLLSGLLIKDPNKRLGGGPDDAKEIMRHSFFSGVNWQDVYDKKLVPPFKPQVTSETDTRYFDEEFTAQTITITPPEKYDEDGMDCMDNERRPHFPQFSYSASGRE
RAC-alpha serine/threonine-protein kinase, sequence (P31749 whole entry): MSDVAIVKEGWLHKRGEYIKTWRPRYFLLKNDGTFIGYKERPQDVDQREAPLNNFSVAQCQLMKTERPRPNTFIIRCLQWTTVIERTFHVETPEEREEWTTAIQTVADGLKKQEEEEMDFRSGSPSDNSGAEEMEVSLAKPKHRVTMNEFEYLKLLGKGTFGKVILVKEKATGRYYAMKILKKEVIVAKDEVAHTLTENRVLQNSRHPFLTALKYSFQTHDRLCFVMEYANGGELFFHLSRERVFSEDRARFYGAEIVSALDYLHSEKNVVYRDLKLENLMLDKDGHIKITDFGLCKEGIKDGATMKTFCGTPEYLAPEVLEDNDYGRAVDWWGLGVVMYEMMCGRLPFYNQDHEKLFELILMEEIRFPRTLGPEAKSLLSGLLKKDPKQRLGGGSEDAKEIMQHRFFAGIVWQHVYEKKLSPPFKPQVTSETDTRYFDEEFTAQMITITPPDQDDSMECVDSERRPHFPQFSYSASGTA

Structure (SMILES): Cc1ncsc1-c1ccc(CNC(=O)[C@@H]2C[C@@H](O)CN2C(=O)[C@@H](NC(=O)CCCCCCCCCCC(=O)N2CCN(CC[C@H](NC(=O)C3(N)CCN(c4ncnc5[nH]ccc45)CC3)c3ccc(Cl)cc3)CC2)C(C)(C)C)cc1
AUC [4]: 63600 ng·h/mL
GI50 (PC-3): 0.8 µM
Activity [5]: 3.7 µM
inhibition (BT-474): Active
Tmax [6]: 2 h
Activity [7]: Non-Toxic
GI50 (MDA-MB-468): 1 µM
Cmax [8]: 7 µM

Structure (SMILES): NC1(C(=O)N[C@@H](CCO)c2ccc(Cl)cc2)CCN(c2nc[nH]c3nccc2-3)CC1 [CAPIVASERTIB]
GI50 (PC-3): 6.5 µM
GI50 (MDA-MB-468): 3.8 µM

Structure (SMILES): Cc1ncsc1-c1ccc(CNC(=O)[C@@H]2C[C@@H](O)CN2C(=O)[C@@H](NC(=O)CCCCC(=O)N2CCN(CC[C@H](NC(=O)C3(N)CCN(c4ncnc5[nH]ccc45)CC3)c3ccc(Cl)cc3)CC2)C(C)(C)C)cc1
inhibition [9]: inactive
Activity [10]: Active

Structure (SMILES): Cc1ncsc1-c1ccc(CNC(=O)[C@@H]2C[C@@H](O)CN2C(=O)[C@@H](NC(=O)CCCCCCCCCC(=O)N2CCN(CC[C@H](NC(=O)C3(N)CCN(c4ncnc5[nH]ccc45)CC3)c3ccc(Cl)cc3)CC2)C(C)(C)C)cc1
inhibition (BT-474): Active

Structure (SMILES): Cc1ncsc1-c1ccc([C@H](C)NC(=O)[C@@H]2C[C@@H](O)CN2C(=O)[C@@H](NC(=O)CCCCCCCCCC(=O)N2CCN(CC[C@H](NC(=O)C3(N)CCN(c4ncnc5[nH]ccc45)CC3)c3ccc(Cl)cc3)CC2)C(C)(C)C)cc1
inhibition (BT-474): Active

Structure (SMILES): Cc1ncsc1-c1ccc(CNC(=O)[C@@H]2C[C@@H](OCc3ccccc3)CN2C(=O)[C@@H](NC(=O)CCCCCCCCCCC(=O)N2CCN(CC[C@H](NC(=O)C3(N)CCN(c4ncnc5[nH]ccc45)CC3)c3ccc(Cl)cc3)CC2)C(C)(C)C)cc1
Kd [2]: 0.15 µM
Kd [3]: 2.9 µM

Structure (SMILES): Cc1ncsc1-c1ccc(CNC(=O)[C@@H]2C[C@@H](O)CN2C(=O)[C@@H](NC(=O)CCCCCC(=O)N2CCN(CC[C@H](NC(=O)C3(N)CCN(c4ncnc5[nH]ccc45)CC3)c3ccc(Cl)cc3)CC2)C(C)(C)C)cc1
inhibition [9]: inactive
Activity [10]: Active

Structure (SMILES): Cc1ncsc1-c1ccc(CNC(=O)[C@@H]2C[C@@H](O)CN2C(=O)[C@@H](NC(=O)CCCCCCCCCCCC(=O)N2CCN(CC[C@H](NC(=O)C3(N)CCN(c4ncnc5[nH]ccc45)CC3)c3ccc(Cl)cc3)CC2)C(C)(C)C)cc1
inhibition (BT-474): Active

Further lines, with some results ahead:

Activity [1]: inactive
Structure (SMILES): NC1(C(=O)N[C@@H](CCN2CCN(C(=O)CCOCCOCCOCCOCCOCCOc3cccc4c3C(=O)N(C3CCC(=O)NC3=O)C4=O)CC2)c2ccc(Cl)cc2)CCN(c2ncnc3[nH]ccc23)CC1 (stereo partly drawn)
inhibition (BT-474): inactive

Activity [1]: inactive
Structure (SMILES): NC1(C(=O)N[C@@H](CCN2CCN(C(=O)CCOCCOCCOCCOCCOCCNc3cccc4c3CN(C3CCC(=O)NC3=O)C4=O)CC2)c2ccc(Cl)cc2)CCN(c2ncnc3[nH]ccc23)CC1 (stereo partly drawn)

Activity [1]: inactive
Structure (SMILES): NC1(C(=O)N[C@@H](CCN2CCN(C(=O)CCOCCOCCOCCOCCOCCCc3cccc4c3C(=O)N(C3CCC(=O)NC3=O)C4=O)CC2)c2ccc(Cl)cc2)CCN(c2ncnc3[nH]ccc23)CC1 (stereo partly drawn)
inhibition (BT-474): inactive

Kd [2]: 0.0055 µM
Kd [3]: 0.023 µM
Structure (SMILES): CN1C(=O)CCC(N2C(=O)c3cccc(NCCOCCOCCOCCOCCOCCC(=O)N4CCN(CC[C@H](NC(=O)C5(N)CCN(c6ncnc7[nH]ccc67)CC5)c5ccc(Cl)cc5)CC4)c3C2=O)C1=O (stereo partly drawn)

Activity [11]: Active
inhibition [12]: Active
Structure (SMILES): NC1(C(=O)N[C@@H](CCN2CCN(C(=O)CCCNc3cccc4c3C(=O)N(C3CCC(=O)NC3=O)C4=O)CC2)c2ccc(Cl)cc2)CCN(c2ncnc3[nH]ccc23)CC1 (stereo partly drawn)

Activity [1]: Active
Structure (SMILES): NC1(C(=O)N[C@@H](CCN2CCN(C(=O)CCOCCNc3cccc4c3C(=O)N(C3CCC(=O)NC3=O)C4=O)CC2)c2ccc(Cl)cc2)CCN(c2ncnc3[nH]ccc23)CC1 (stereo partly drawn)

GI50 (PC-3): 10.8 µM
GI50 (MDA-MB-468): 4.8 µM
Structure (SMILES): NC1(C(=O)N[C@@H](CCN2CCN(C(=O)CCOCCOCCOCCOCCOCCNc3cccc4c3C(=O)N(C3CCC(=O)NC3=O)C4=O)CC2)c2ccc(Cl)cc2)CCN(c2ncnc3[nH]ccc23)CC1 (stereo partly drawn)

Activity [11]: Active
inhibition [12]: Active
Structure (SMILES): NC1(C(=O)N[C@@H](CCN2CCN(C(=O)CCCCCNc3cccc4c3C(=O)N(C3CCC(=O)NC3=O)C4=O)CC2)c2ccc(Cl)cc2)CCN(c2ncnc3[nH]ccc23)CC1 (stereo partly drawn)
